Measurements as given in ChEMBL document CHEMBL2176911 (J Med Chem, 2012).
The source made the active and inactive calls. No cut-off for these calls is given here.

Assays:
[1] = target: Glycogen synthase kinase-3 alpha (Homo sapiens, UniProt P49840); experiment: Inhibition of human recombinant GSK3alpha expressed in insect cells using YRRAAVPPSPSLSRHSSPHQ-phosphoS-EDEEE as substrate and [gamma33P]ATP after 30 mins by scintillation counting
[2] = target: Casein kinase II subunit alpha (Mus musculus) (UniProt Q60737); experiment: Binding affinity to CK2 alpha subunit in mouse brain homogenate by Western blot analysis; assay type: tissue-based
Sequence of Casein kinase II subunit alpha (Mus musculus) (Q60737 whole entry): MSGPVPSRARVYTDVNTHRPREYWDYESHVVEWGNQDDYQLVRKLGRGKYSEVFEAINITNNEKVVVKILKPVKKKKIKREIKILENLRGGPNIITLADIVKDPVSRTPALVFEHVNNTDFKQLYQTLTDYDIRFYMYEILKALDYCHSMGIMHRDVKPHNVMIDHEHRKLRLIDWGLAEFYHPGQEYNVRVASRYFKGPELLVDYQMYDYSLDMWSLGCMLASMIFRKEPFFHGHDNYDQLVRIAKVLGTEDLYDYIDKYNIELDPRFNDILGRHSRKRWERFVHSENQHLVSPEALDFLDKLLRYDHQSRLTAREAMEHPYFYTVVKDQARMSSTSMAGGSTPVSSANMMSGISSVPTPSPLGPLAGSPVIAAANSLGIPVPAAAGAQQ
Method in brief: (§1)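 Bead pull-down from HT22 cell or mouse brain extracts, with ethanolamine beads lacking ligand as control. Specificity was tested by adding excess free inhibitor to the extracts before binding.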

[3] = target: Glycogen synthase kinase-3 beta (Homo sapiens, UniProt P49841); experiment: Inhibition of human recombinant GSK3beta expressed in insect cells using YRRAAVPPSPSLSRHSSPHQ-phosphoS-EDEEE as substrate and [gamma33P]ATP after 30 mins by scintillation counting
Sequence of Glycogen synthase kinase-3 beta (P49841 whole entry): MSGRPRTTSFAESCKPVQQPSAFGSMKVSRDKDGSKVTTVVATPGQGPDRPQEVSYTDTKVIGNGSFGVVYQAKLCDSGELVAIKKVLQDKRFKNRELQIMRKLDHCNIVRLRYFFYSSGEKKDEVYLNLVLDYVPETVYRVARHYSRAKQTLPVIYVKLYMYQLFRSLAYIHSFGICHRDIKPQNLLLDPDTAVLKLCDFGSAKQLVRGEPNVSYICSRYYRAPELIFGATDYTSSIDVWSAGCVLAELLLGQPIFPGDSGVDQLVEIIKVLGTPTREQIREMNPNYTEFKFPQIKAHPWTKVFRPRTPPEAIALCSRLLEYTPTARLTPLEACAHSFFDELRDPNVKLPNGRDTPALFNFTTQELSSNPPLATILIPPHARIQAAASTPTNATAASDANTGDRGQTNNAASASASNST

[4] = target: Casein kinase II subunit beta (Mus musculus) (UniProt P67871); experiment: Binding affinity to CK2 beta subunit in mouse brain homogenate by Western blot analysis; assay type: tissue-based; method in brief: as §1
Sequence of Casein kinase II subunit beta (Mus musculus) (P67871 whole entry): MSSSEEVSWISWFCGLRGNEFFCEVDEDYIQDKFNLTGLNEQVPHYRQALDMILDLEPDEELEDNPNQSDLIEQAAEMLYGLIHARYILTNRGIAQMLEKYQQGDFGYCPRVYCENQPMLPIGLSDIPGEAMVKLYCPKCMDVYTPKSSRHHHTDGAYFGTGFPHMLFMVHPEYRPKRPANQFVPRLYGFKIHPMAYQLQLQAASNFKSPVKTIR

Protein VAC14 homolog = Protein VAC14 homolog (Mus musculus, UniProt Q80WQ2); experiment: Binding affinity to VAC14 in mouse brain homogenate after 3 hrs by competition affinity chromatographic analysis; assay type: tissue-based
Method in brief: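 Mouse brain lysate applied to a KinAffinity matrix of mixed immobilized broad-spectrum kinase inhibitors at highest loading density, with increasing concentrations of free inhibitor added. […] Separate titrations of the immobilized ligands gave BC50 values.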

CDK9/cyclin T1 = CDK9/cyclin T1 (Homo sapiens, UniProt P50750); experiment: Inhibition of human recombinant CDK9/cyclin T expressed in insect cell using YSPTSPSYSPTSPSYSPTSPSKKKK as substrate and [gamma33P]ATP after 30 mins by scintillation counting
Sequence of CDK9/cyclin T1 (O60563 whole entry): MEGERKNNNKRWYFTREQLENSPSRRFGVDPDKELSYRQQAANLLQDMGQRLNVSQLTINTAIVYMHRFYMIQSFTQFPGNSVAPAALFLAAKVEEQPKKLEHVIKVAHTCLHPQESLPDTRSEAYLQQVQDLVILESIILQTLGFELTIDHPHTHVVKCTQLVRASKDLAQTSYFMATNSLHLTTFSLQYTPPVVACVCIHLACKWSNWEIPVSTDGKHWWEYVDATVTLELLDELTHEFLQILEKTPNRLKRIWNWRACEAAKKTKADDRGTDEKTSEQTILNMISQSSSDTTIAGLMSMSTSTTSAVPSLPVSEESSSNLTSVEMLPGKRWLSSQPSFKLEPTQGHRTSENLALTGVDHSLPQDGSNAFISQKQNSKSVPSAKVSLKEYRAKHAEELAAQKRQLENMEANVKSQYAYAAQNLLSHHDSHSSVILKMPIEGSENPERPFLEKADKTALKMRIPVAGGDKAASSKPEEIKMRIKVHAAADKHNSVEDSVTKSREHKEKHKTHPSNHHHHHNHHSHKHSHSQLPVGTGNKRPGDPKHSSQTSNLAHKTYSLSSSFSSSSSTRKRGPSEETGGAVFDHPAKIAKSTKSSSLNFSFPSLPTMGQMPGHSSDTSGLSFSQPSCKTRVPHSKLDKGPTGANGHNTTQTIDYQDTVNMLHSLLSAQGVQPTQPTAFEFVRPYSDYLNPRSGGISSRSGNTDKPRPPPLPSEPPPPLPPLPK
Sequence of CDK9/cyclin T1 (P50750 whole entry): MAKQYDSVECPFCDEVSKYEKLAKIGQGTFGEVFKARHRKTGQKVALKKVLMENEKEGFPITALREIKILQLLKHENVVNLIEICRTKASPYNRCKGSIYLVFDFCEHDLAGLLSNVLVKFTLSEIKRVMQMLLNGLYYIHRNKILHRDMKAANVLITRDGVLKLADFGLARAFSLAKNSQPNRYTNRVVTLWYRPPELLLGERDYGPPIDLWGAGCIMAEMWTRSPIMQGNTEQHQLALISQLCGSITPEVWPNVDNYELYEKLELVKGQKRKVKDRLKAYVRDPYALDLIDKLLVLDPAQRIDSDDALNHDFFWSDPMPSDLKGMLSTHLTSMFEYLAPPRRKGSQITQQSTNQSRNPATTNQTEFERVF
Method in brief: (§2)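 Panel of purified kinases (recombinant from several species plus native enzymes), each assayed radiometrically over a range of inhibitor concentrations; IC50 in μM calculated from the dose-response curves.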

[5] = target: T1, Dual specificity tyrosine-phosphorylation-regulated kinase 4 (Homo sapiens, UniProt Q9NR20); experiment: Inhibition of human recombinant GST-tagged DYRK4 expressed in Escherichia coli using GRSRSRSRSRSR as substrate and [gamma33P]ATP after 30 mins by scintillation counting
T1 sequence (Q9NR20 whole entry): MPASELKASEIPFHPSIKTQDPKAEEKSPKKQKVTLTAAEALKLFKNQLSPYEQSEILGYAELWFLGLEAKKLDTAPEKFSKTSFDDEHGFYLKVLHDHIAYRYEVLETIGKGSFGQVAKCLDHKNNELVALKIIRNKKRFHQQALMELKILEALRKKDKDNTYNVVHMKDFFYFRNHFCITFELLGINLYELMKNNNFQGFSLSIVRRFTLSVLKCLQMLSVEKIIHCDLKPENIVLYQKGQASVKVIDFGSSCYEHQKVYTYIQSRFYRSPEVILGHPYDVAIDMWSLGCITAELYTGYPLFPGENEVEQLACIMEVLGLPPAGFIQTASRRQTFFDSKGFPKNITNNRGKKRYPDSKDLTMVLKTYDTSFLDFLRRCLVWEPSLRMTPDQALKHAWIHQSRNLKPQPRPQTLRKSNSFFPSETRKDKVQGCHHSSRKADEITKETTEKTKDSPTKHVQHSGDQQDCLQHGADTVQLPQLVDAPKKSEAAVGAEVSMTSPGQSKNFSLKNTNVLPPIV

HT-22 = experiment: Neuroprotective activity against glutamate-induced toxicity in mouse HT22 cells after 24 hrs by MTS assay; assay type: functional, cell-based
[6] = target: Dual specificity tyrosine-phosphorylation-regulated kinase 3 (Homo sapiens) (UniProt O43781); experiment: Inhibition of human recombinant GST-tagged DYRK3 expressed in Escherichia coli using KKISGRLSPIMTEQ as substrate at 10 uM after 30 mins
Sequence of Dual specificity tyrosine-phosphorylation-regulated kinase 3 (Homo sapiens) (O43781 whole entry): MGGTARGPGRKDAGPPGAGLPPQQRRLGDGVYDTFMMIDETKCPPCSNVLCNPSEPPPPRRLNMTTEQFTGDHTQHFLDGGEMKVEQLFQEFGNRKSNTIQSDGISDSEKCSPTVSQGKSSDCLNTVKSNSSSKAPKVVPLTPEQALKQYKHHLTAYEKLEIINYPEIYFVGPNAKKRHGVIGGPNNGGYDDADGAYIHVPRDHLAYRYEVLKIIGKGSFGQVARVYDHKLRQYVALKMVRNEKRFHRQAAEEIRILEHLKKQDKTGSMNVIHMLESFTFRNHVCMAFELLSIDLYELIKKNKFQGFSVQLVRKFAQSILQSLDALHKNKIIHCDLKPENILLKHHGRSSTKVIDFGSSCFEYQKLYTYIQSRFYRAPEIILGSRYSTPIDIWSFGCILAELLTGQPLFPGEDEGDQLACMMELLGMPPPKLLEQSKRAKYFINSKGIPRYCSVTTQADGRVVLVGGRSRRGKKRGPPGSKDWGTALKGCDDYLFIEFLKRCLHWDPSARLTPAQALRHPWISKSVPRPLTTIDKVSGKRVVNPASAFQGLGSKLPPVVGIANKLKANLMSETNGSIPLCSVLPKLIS

[7] = Inhibition of pig […] isolated from brain using RRKHAAIGpSAYSITA as substrate and [gamma33P]ATP after 30 mins by scintillation couting; design: species or system Sus scrofa; method in brief: as §2
[8] = target: Cyclin-dependent kinase 7/ cyclin H (Homo sapiens, UniProt P50613); experiment: Inhibition of human recombinant CDK7/cyclin H expressed in insect cell using YSPTSPSYSPTSPSYSPTSPSKKKK as substrate and [gamma33P]ATP after 30 mins by scintillation counting; method in brief: as §2
[9] = target: Casein kinase II subunit alpha (Mus musculus) (UniProt Q60737); experiment: Binding affinity to CK2 alpha subunit in mouse HT22 cell lysate by Western blot analysis; assay type: cell-free; settings: HT-22; method in brief: as §1
[10] = target: Dual specificity tyrosine-phosphorylation-regulated kinase 1A (Mus musculus) (UniProt Q61214); experiment: Inhibition of DYRK1A isolated from mouse HT22 cells; assay type: cell-free; settings: HT-22
[11] = target: 1-phosphatidylinositol 3-phosphate 5-kinase (Mus musculus) (UniProt Q9Z1T6); experiment: Binding affinity to phosphatidylinositol-3-phosphate 5-kinase type 3 in mouse HT22 cell lysate by Western blot analysis; assay type: cell-free; settings: HT-22; method in brief: as §1
[12] = Inhibition of CK2 at 10 uM after 30 mins
[13] = target: Dual specificity tyrosine-phosphorylation-regulated kinase 3 (Homo sapiens) (UniProt O43781); experiment: Inhibition of human recombinant GST-tagged DYRK3 expressed in Escherichia coli using KKISGRLSPIMTEQ as substrate at 1 uM after 30 mins
[14] = target: T2, Dual specificity tyrosine-phosphorylation-regulated kinase 2 (Homo sapiens) (UniProt Q92630); experiment: Inhibition of human recombinant GST-tagged DYRK2 expressed in Escherichia coli using KKISGRLSPIMTEQ as substrate at 10 uM after 30 mins
T2 sequence (whole entry): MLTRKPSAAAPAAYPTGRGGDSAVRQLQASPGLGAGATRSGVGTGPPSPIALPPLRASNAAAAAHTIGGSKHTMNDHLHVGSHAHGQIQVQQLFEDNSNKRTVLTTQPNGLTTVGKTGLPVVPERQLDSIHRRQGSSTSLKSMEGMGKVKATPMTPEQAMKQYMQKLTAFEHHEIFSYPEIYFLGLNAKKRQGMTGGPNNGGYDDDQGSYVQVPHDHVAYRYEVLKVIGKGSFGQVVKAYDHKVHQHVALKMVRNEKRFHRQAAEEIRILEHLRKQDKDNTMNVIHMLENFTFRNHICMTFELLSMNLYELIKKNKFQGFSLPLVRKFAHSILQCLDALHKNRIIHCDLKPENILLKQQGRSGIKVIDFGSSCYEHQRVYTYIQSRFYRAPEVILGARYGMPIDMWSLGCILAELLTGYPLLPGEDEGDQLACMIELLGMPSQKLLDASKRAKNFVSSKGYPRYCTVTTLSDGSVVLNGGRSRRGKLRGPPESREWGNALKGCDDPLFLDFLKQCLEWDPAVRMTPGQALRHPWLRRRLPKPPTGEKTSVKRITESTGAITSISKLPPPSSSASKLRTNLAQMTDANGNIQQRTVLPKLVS

Mus musculus = organism: Mus musculus; experiment: Binding affinity to GSK3beta1 in mouse brain homogenate by Western blot analysis; assay type: tissue-based; method in brief: as §1
[15] = target: Homeodomain-interacting protein kinase 1 (Homo sapiens, UniProt Q86Z02); experiment: Binding affinity to HIPK1
Sequence of Homeodomain-interacting protein kinase 1 (Q86Z02 whole entry): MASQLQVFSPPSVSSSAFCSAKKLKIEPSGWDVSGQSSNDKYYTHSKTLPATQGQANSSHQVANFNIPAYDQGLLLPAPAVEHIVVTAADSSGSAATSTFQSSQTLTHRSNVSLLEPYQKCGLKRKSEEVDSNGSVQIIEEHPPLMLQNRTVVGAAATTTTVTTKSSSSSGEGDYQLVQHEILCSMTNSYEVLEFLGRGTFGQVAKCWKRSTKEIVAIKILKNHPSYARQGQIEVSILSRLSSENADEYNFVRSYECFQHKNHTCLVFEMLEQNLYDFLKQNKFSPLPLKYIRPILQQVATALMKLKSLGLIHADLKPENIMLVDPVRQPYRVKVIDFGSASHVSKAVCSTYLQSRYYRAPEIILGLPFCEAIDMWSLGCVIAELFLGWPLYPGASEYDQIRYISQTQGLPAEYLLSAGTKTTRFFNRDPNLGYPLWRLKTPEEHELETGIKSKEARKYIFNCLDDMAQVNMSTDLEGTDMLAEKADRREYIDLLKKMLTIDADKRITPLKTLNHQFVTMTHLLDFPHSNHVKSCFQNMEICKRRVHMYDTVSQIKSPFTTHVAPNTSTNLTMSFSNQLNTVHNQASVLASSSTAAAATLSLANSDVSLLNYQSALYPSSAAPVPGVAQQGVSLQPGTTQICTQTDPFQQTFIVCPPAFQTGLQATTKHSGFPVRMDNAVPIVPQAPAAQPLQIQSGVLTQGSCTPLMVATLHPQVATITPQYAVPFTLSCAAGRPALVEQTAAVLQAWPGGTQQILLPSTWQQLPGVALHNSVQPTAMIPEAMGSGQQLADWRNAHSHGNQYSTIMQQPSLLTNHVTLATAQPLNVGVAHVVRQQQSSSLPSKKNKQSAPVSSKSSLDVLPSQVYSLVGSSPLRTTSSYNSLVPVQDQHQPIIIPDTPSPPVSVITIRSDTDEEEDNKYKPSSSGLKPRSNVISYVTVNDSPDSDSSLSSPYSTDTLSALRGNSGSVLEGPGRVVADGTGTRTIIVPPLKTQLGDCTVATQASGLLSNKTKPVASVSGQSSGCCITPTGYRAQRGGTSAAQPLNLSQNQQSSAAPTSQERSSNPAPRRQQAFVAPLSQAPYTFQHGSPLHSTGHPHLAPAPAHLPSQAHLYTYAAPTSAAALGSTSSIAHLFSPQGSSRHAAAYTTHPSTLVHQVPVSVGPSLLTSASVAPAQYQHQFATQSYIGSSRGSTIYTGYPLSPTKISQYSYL

[16] = target: Dual specificity protein kinase CLK2 (Mus musculus, UniProt O35491); experiment: Inhibition of mouse recombinant GST-tagged CLK2 expressed in Escherichia coli using GRSRSRSRSRSR as substrate and [gamma33P]ATP after 30 mins by scintillation counting; method in brief: as §2
Sequence of Dual specificity protein kinase CLK2 (O35491 whole entry): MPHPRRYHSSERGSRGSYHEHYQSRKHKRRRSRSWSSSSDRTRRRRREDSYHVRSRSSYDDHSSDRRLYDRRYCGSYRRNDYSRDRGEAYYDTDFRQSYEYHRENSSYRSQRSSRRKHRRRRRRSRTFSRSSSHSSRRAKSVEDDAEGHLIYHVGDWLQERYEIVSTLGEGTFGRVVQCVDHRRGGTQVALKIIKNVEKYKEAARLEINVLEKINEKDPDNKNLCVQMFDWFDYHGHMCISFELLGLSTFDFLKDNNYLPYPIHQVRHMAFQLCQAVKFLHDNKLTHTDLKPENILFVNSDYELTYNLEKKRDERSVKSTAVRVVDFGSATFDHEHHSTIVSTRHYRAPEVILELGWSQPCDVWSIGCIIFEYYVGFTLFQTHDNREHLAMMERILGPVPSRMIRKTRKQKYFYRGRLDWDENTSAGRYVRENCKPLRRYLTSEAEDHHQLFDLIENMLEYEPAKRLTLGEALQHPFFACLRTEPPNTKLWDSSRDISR

Sequence of Glycogen synthase kinase-3 alpha (P49840 whole entry): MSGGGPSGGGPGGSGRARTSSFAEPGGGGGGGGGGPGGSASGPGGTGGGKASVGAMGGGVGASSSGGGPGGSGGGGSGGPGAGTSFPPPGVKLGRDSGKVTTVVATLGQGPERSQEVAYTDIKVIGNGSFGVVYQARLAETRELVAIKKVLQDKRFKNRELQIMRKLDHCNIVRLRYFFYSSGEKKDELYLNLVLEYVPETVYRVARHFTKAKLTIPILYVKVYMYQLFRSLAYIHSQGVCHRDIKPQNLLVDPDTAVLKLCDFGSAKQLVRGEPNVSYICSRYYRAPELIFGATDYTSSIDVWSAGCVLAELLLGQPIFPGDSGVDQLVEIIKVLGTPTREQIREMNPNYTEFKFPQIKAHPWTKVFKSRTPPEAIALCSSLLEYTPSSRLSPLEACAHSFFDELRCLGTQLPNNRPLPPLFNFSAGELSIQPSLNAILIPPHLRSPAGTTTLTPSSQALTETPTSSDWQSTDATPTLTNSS

Which IC50 [1] does the source give for `O=C1NC(Nc2ccccc2)=N/C1=C\c1ccc2c(c1)OCO2` here?
Its IC50 is 210 nM.

And the Activity [2]?
Its Activity is “Active”.

And the IC50 [3]?
Its IC50 is 380 nM.

And the Activity [4]?
Its Activity is “Active”.

What about the “Kd(free)” value (Protein VAC14 homolog) of the same compound?
Its value is 15265 nM.

What about the IC50 (CDK9/cyclin T1) of the same compound?
The IC50 was 18000 nM.

What about the IC50 [5] of the same compound?
The IC50 was 520 nM.

And the Activity (HT-22)?
The Activity was “Dose-dependent effect”.

What about the inhibition [6] of the same compound?
Its inhibition is “Active”.

And the IC50 [7]?
The IC50 was 30000 nM.

What about the IC50 [8] of the same compound?
Its IC50 is greater than 10000 nM.

What about the Activity [9] of the same compound?
The Activity was “Active”.

What about the inhibition [10] of the same compound?
The inhibition was “Dose-dependent effect”.

What about the Activity [11] of the same compound?
Its Activity is “Active”.

What about the inhibition [12] of the same compound?
Its inhibition is “Active”.

And the inhibition [13]?
Its inhibition is “Active”.

What about the inhibition [14] of the same compound?
Its inhibition is “Active”.

What about the Activity (Mus musculus) of the same compound?
Its Activity is “Active”.

And the Kd [15]?
Its Kd is 320 nM.

What about the IC50 [16] of the same compound?
Its IC50 is 720 nM.
